Test results: ChEMBL document CHEMBL1158353, “N1-Alkylated 3,4-dihydropyrimidine-2(1H)-ones: Convenient one-pot selective synthesis and evaluation of their calcium channel blocking activity” (Eur J Med Chem, 2009)

Key:
[1] = Inhibition of calcium channel in pig carotid artery assessed as relaxation of KCl-induced tissue contraction; type: tissue-based, Sus scrofa
Summary of the method: (§1)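 Arterial strips equilibrated 90-120 min in PSS at 37 °C, pH 7.4, bubbled with 100% O₂, under ~2 g passive force (near L_0), and repeatedly contracted with 110 mM KCl (equimolar NaCl substitution) until force stabilized. Then precontracted with 110 mM KCl PSS to stable force; cumulative compound addition (1 μM to 30 mM), DMSO vehicle control. Force expressed as percent of initial maximal KCl response at each concentration.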

Sus scrofa = species on record: Sus scrofa; test: Inhibition of calcium channel in pig carotid artery assessed as relaxation of KCl-induced tissue contraction at 1 uM to 30 mM; type: tissue-based; summary of the method: as §1

| IC50 [1] [µM] | SMILES | inhibition (Sus scrofa) [%] |
| --- | --- | --- |
| 100 | CCCCCCCCCCN1C(=O)NC(c2ccccc2)C(C(=O)OCC)=C1C (stereo not drawn) | 40 |
| 100 | CCCCN1C(=O)NC(c2ccccc2)C(C(=O)OCC)=C1C (stereo not drawn) | 40 |
| 100 | CCOC(=O)C1=C(C)N(CC)C(=O)NC1c1ccccc1 (stereo not drawn) | 40 |
| 100 | CCCCCN1C(=O)NC(c2ccccc2)C(C(=O)OCC)=C1C (stereo not drawn) | 40 |
| 100 | C=CCN1C(=O)NC(c2ccccc2)C(C(=O)OCC)=C1C (stereo not drawn) | 40 |
| 100 | CCCN1C(=O)NC(c2ccccc2)C(C(=O)OCC)=C1C (stereo not drawn) | 40 |

| SMILES | IC50 [1] [µM] | inhibition (Sus scrofa) [%] |
| --- | --- | --- |
| COC(=O)C1=C(C)NC(C)=C(C(=O)OC)C1c1ccccc1[N+](=O)[O-] [NIFEDIPINE] | 10 | – |
